Values after ≈ are worked out from the molar mass of the structure shown. Active and inactive are the calls of the source. The calls are words filed in the database; no cut-off is given here.
How the values were obtained:
[1] = (§1) Inhibition of full length rabbit myosin 2 skeletal muscle isoform derived from Psoas muscle ATPase activity assessed as reduction in steady-state rabbit F-actin-activated Mg2+ ATPase activity incubated for 6 to 24 mins in presence of ATPase buffer at 7.0 containing Mgcl2 and ATP by fluorescence-based assay; format: tissue-based, Oryctolagus cuniculus
COS-7 [2] = assay: Cytotoxicity against Green monkey COS-7 cells assessed as reduction in cell viability incubated for 24 hrs by MTT assay; format: toxicity, cell-based; conditions: chlorocebus aethiops, cos-7, 24 h
Summary of the method: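 COS-7 cells seeded at 2.5 × 10^4 per well, grown 24 h at 37 °C in 5% CO2, then treated 24 h with 20, 40, 100 or 200 μM compound in media with 1% DMSO (4 wells each). MTT 1.2 mM in PBS for 2 h in the dark, lysis in 0.1% NP-40/isopropanol with HCl, A564 read; CC50 and CC90 taken as concentrations giving 50% and 90% loss of viability.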

[3] = Inhibition of full length bovine Myosin-2 cardiac muscle isoform from left ventricle ATPase activity assessed as reduction in steady-state rabbit F-actin-activated Mg2+ ATPase activity incubated for 6 to 24 mins in presence of ATPase buffer at 7.0 containing Mgcl2 and ATP by fluorescence-based assay; parameters: species or system Bos taurus, Heart left ventricle
[4] = as §1, with “length chicken phosphorylated” for “length rabbit”, “2 smooth” for “2 skeletal”, “from gizzard” for “from Psoas muscle”; format: tissue-based, Gallus gallus
COS-7 [5] = assay: Inhibition of Non-muscle myosin IIB in African green monkey COS-7 cells assessed as inhibition of cytokinesis by measuring increase in nuclei to cell ratio (N/C) at 40 uM incubated for 24 hrs by fluorescein-diacetate, Hoechst 33342 and propidium iodide staining based fluorescence microscopy relative to control; conditions: Chlorocebus aethiops
Summary of the method: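 COS-7 cells (4,000/well) preincubated 24 h at 37 °C in 5% CO2, then exposed 24 h to 40 μM compound, final 1% DMSO. Media and 1% DMSO served as negative controls; para-aminoblebbistatin 20 μM and blebbistatin 10 μM as positive controls. Stained 10 min with FDA 6 μM, Hoechst 33342 10 μM and PI 4 μM, then imaged; N/C counted excluding PI-positive nuclei. Triplicate wells, ≥2 experiments, ≥600 cells per well.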

[6] = Selectivity index, ratio of IC50 for inhibition of full length bovine cardiac muscle myosin II ATPase activity to IC50 for inhibition of full length rabbit skeletal muscle myosin II ATPase activity
[7] = Kinetic solubility of the compound in 2.5% DMSO/PBS at pH 7.4 incubated for 1 hrs by nephelometry; format: physicochemical; conditions: for Kinetic_solubility: buffer, pH 7.4, 1 h; for solubility kinetic at 1 h: 2.5% DMSO/PBS, pH 7.4, read-out: Kinetic_solubility
Summary of the method: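 DMSO stock (20 mM) added to PBS pH 7.4, then serially diluted in quadruplicate at a constant 2.5% DMSO. Plates shaken 2 min, incubated 1 h at 37 °C, shaken 3 min, and turbidity read by nephelometry; average blank subtracted.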

[8] = Hydrolytic stability of the compound ATPase assay buffer at pH 7 containing Mgcl2 and ATP assessed as half life by UV-visible spectrophotometry; format: physicochemical
Summary of the method: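 Compound diluted from 20 mM DMSO stock to 8 μM final (2% DMSO) in ATPase buffer: 10 mM MOPS pH 7.0, 50 mM NaCl, 0.1 mM EGTA, 5 mM MgCl2, 2 mM ATP, 1 mM DTT. Kept sealed at 30 °C; UV-vis spectrum (0.5 nm steps, 1 cm quartz) recorded at start and every 24 h against fresh reference solutions.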

Compound | IC50 [4] [µM] | inhibition (COS-7 [5]) | further results
COc1cccc(C/N=C(\C)c2c(O)c3ccccc3oc2=O)c1 | ≥ 100 | inactive | IC50 [1]: 9.1 µM; CC10 (COS-7 [2]): 39 µM; CC50 (COS-7 [2]): > 200 µM; IC50 [3]: 4.4 µM; Ratio IC50 [6]: 0.5
CCCCC/N=C(\C)c1c(O)c2cc([N+](=O)[O-])ccc2oc1=O | ≥ 100 | inactive | –
C/C(=N\CCO)c1c(O)c2ccccc2oc1=O | ≥ 100 | inactive | –
C/C(=N\CC(C)C)c1c(O)c2ccccc2[nH]c1=O | ≥ 100 | inactive | –
C/C(=N\Cc1cccnc1)c1c(O)c2ccccc2oc1=O | ≥ 100 | inactive | –
CCCC/N=C(\C)C1C(=O)Oc2ccccc2C1=O (configuration not stated) | ≥ 100 | inactive | solubility kinetic at 1 h [7]: 607 µM (≈ 157 µg/mL)
CCC/C(=N\Cc1ccccc1)c1c(O)c2ccccc2oc1=O | ≥ 100 | inactive | –
C/C(=N\Cc1ccccc1)c1c(O)c2ccccc2n(C)c1=O | ≥ 100 | inactive | –
CCOCCC/N=C/c1c(O)c2ccccc2oc1=O | ≥ 100 | inactive | IC50 [1]: 3.3 µM; CC10 (COS-7 [2]): 135 µM; CC50 (COS-7 [2]): > 1000 µM; IC50 [3]: ≥ 100 µM; Ratio IC50 [6]: > 30
C/C(=N\Cc1ccncc1)c1c(O)c2ccccc2oc1=O | ≥ 100 | inactive | solubility kinetic at 1 h [7]: > 400 µM
Cc1ccc2c(c1)C(=O)[C@]1(O)CCN(c3ccccc3)C1=N2 | ≥ 100 | inactive | –
C/C(=N\CCO)c1c(O)c2ccccc2[nH]c1=O | ≥ 100 | inactive | –
Cc1ccc2c(c1)C(=O)[C@]1(O)CCN(c3ccc(N)cc3)C1=N2 | ≥ 100 | – | –
CC/C(=N\Cc1ccccc1)c1c(O)c2ccccc2oc1=O | ≥ 100 | inactive | –
C/C(=N\Cc1ccccc1C)c1c(O)c2ccccc2oc1=O | ≥ 100 | inactive | –
CCC(C)/N=C(\C)c1c(O)c2ccccc2[nH]c1=O (configuration not stated) | ≥ 100 | inactive | –
CCC/N=C(\C)c1c(O)c2ccccc2[nH]c1=O | ≥ 100 | inactive | –

Compound | IC50 [4] [µM] | inhibition (COS-7 [5]) | further results
COCCOCCOCCC/N=C(\C)c1c(O)c2ccccc2oc1=O | ≥ 100 | inactive | IC50 [1]: ≥ 100 µM; IC50 [3]: ≥ 100 µM
CCCCN(CCC/N=C(\C)c1c(O)c2ccccc2oc1=O)Cc1cccc(OC)c1 | ≥ 100 | inactive | IC50 [1]: ≥ 100 µM; IC50 [3]: ≥ 100 µM
C/C(=N\Cc1cccc(C)c1)c1c(O)c2ccccc2oc1=O | ≥ 100 | inactive | –
C/C(=N\Cc1ccccn1)c1c(O)c2ccccc2oc1=O | ≥ 100 | inactive | –
CC(=N)C1C(=O)Oc2ccccc2C1=O (configuration not stated) | ≥ 100 | inactive | –
C/C(=N\CC(C)C)c1c(O)c2ccccc2oc1=O | ≥ 100 | inactive | –
C/C(=N\CC1CCCCC1)c1c(O)c2ccccc2[nH]c1=O | ≥ 100 | inactive | –
CCC(C)/N=C(\C)c1c(O)c2ccccc2oc1=O (configuration not stated) | ≥ 100 | inactive | –
C/C(=N\Nc1ccccc1)c1c(O)c2ccccc2oc1=O | ≥ 100 | inactive | –
COc1ccc(COCCC/N=C(\C)c2c(O)c3ccccc3oc2=O)cc1 | ≥ 100 | inactive | IC50 [1]: 50 µM; CC10 (COS-7 [2]): 46 µM; CC50 (COS-7 [2]): > 200 µM; IC50 [3]: ≥ 100 µM; Kinetic_solubility [7]: 103 µM
CCCCC/N=C(\C)c1c(O)c2ccccc2[nH]c1=O | ≥ 100 | inactive | –
C/C(=N\Cc1ccc(C)cc1)c1c(O)c2ccccc2oc1=O | ≥ 100 | inactive | –
COc1ccc(C/N=C(\C)c2c(O)c3ccccc3oc2=O)cc1 | ≥ 100 | inactive | IC50 [1]: 1.6 µM; CC10 (COS-7 [2]): 36 µM; CC50 (COS-7 [2]): > 200 µM; IC50 [3]: 5.4 µM; Ratio IC50 [6]: 3.4
CCCCC/N=C(\C)c1c(O)c2ccccc2oc1=O | ≥ 100 | inactive | –
C/C(=N\C(C)C)c1c(O)c2ccccc2[nH]c1=O | ≥ 100 | inactive | –
O=c1oc2ccccc2c(O)c1/C=N/Cc1ccccc1 | ≥ 100 | inactive | IC50 [1]: ≥ 100 µM; t1/2 [8]: 60 h; IC50 [3]: ≥ 100 µM

Further lines, with some results ahead:

IC50 [4] [µM] | Compound | inhibition (COS-7 [5]) | further results
≥ 100 | COCC/N=C(\C)c1c(O)c2ccccc2oc1=O | inactive | IC50 [1]: 90 µM; CC10 (COS-7 [2]): 286 µM; CC50 (COS-7 [2]): > 200 µM; IC50 [3]: 52 µM; Ratio IC50 [6]: 0.6
≥ 100 | C/C(=N\Cc1ccccc1)c1c(O)c2cc([N+](=O)[O-])ccc2oc1=O | inactive | –
≥ 100 | CCCC/N=C(\C)c1c(O)c2ccccc2[nH]c1=O | inactive | –
≥ 100 | CC/N=C(\C)C1C(=O)Oc2ccccc2C1=O (configuration not stated) | inactive | –
≥ 100 | C/C(=N\CCCO)c1c(O)c2ccccc2oc1=O | inactive | –
≥ 100 | CCOCC/N=C(\C)c1c(O)c2ccccc2oc1=O | inactive | IC50 [1]: 19 µM; CC10 (COS-7 [2]): 184 µM; CC50 (COS-7 [2]): > 1000 µM; IC50 [3]: 24 µM; Ratio IC50 [6]: 1.3
≥ 100 | C/C(=N\CCCOCc1ccc2c(c1)OCO2)c1c(O)c2ccccc2oc1=O | inactive | IC50 [1]: 29 µM; CC10 (COS-7 [2]): 110 µM; CC50 (COS-7 [2]): > 200 µM; IC50 [3]: ≥ 100 µM; Kinetic_solubility [7]: 122 µM
≥ 100 | COc1cc(/C=C/C(=O)c2c(O)c3ccccc3oc2=O)ccc1O | inactive | IC50 [1]: ≥ 100 µM; IC50 [3]: ≥ 100 µM
≥ 100 | CCCCCC/N=C(\C)c1c(O)c2ccccc2oc1=O | inactive | –
≥ 100 | CCC/N=C(\C)c1c(O)c2ccccc2oc1=O | inactive | –
≥ 100 | C/C(=N\OCc1ccccc1)c1c(O)c2ccccc2oc1=O | inactive | –
≥ 100 | COCCC/N=C(\C)c1c(O)c2ccccc2oc1=O | inactive | IC50 [1]: 11 µM; CC10 (COS-7 [2]): 339 µM; CC50 (COS-7 [2]): > 1000 µM; IC50 [3]: 38 µM; Ratio IC50 [6]: 3.5
≥ 100 | C/C(=N\Cc1ccccc1)c1c(O)c2ccccc2[nH]c1=O | inactive | –
≥ 100 | C/C(=N\Cc1ccccc1)c1c(O)c2ccccc2oc1=O | inactive | t1/2 [8]: > 140 h
≥ 100 | C/N=C(\C)C1C(=O)Oc2ccccc2C1=O (configuration not stated) | inactive | –
≥ 100 | CCOCCC/N=C(\C)c1c(O)c2ccccc2oc1=O | inactive | IC50 [1]: 2.5 µM; CC10 (COS-7 [2]): 53 µM; CC50 (COS-7 [2]): 980 µM; IC50 [3]: 8.1 µM; Kinetic_solubility [7]: > 1250 µM; Ratio IC50 [6]: 3.2
≥ 100 | C/C(=N\C(C)C)c1c(O)c2ccccc2oc1=O | inactive | –
